Ratio and Activity data for one compound are collected here from ChEMBL document CHEMBL3351274, “Sensitization of tumor necrosis factor-related apoptosis-inducing ligand (TRAIL)-resistant primary prostate cancer cells by isoegomaketone from Perilla frutescens” (J Nat Prod, 2014).

SMILES strings stand for the structures. Calls of active or inactive are those of the source. The calls are words filed in the database; no cut-off is given here.

A short description of assay [1]: Induction of apoptosis in human RC-58T/h/SA#4 cells assessed as p53 expression at 20 uM after 18 hrs by immunoblotting analysis relative to untreated control. Type of assay: functional. The procedure, abridged: (§1)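 RC-58T/h/SA#4 cells seeded at 5 × 10^4 cells/mL and cultured 24 h, then given compound across a concentration series or at fixed dose over a time course. Lysates were quantified by BCA. 10 μg protein/lane run on 12% SDS-PAGE and transferred to nitrocellulose. Blots probed for p53, CHOP and β-actin with HRP secondary and ECL.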

The species entered for assay [2] is Homo sapiens. Kind of assay: Sensitization of TRAIL-induced apoptosis in human RC-58T/h/SA#4 cells assessed as cytochrome C level in mitochondria at 20 uM after 24 hrs by immunoblotting analysis relative to untreated control. Type of assay: functional, cell-based. The procedure, abridged: (§2)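 Cells given 20 μM compound and/or 100 ng/mL TRAIL for 24 h. Mitochondrial and cytosolic fractions prepared with a mitochondria isolation kit. Fractions resolved by 12% SDS-PAGE at 10 μg/lane and immunoblotted with anti-cytochrome c or anti-AIF overnight at 4 °C, then HRP secondary and ECL detection.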

Assay [3] is filed under the species Homo sapiens. Kind of assay: Sensitization of TRAIL-induced apoptosis in human RC-58T/h/SA#4 cells assessed as condensation of chromatin at 20 uM after 24 hrs by Hoechst 33258 staining-based fluorescence microscopy. Type of assay: functional, cell-based. The procedure, abridged:
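Cells seeded at 1 × 10^6/well and given 20 μM compound and/or 100 ng/mL TRAIL for 24 h. Cells fixed in 1% glutaraldehyde and stained with 5 μg/mL Hoechst 33258 for 10 min at room temperature. Nuclear fragmentation and chromatin condensation scored by fluorescence microscopy at ×400.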

The nature of assay [4]: Sensitization of TRAIL-induced apoptosis in human RC-58T/h/SA#4 cells assessed as accumulation at Sub-G1 phase at 20 uM after 24 hrs by annexin-V/propidium iodide staining-based flow cytometry in presence of pan-caspase inhibitor z-VAD-fmk (reference value: 4.8%). Type of assay: functional.
Assay [5] is described as follows: Induction of apoptosis in human RC-58T/h/SA#4 cells assessed as CHOP expression at 2.5 uM after 24 hrs by immunoblotting analysis relative to untreated control. Type of assay: functional. The procedure, abridged:
as §1

The nature of assay [6]: Induction of apoptosis in human RC-58T/h/SA#4 cells assessed as CHOP expression at 10 uM after 24 hrs by immunoblotting analysis relative to untreated control. Format: functional. The procedure, abridged:
as §1

Assay [7] is filed under the species Homo sapiens. Kind of assay: Induction of apoptosis in human RC-58T/h/SA#4 cells assessed as p53 expression at 2.5 to 40 uM by immunoblotting analysis relative to untreated control. Conditions: TDE = time-dependent effect. Format: functional, cell-based. The gist of the method: as §1
The nature of assay [8]: Sensitization of TRAIL-induced apoptosis in human RC-58T/h/SA#4 cells assessed as PARP cleavage at 20 uM after 24 hrs by immunoblotting analysis in presence of Dr5 Fc chimera relative to untreated control. Type of assay: functional. The gist of the method: (§3)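 Cells pretreated 2 h with 100 ng/mL DR5 Fc chimera, then given 20 μM compound and/or 100 ng/mL TRAIL for 24 h. Total lysates immunoblotted (12% SDS-PAGE, nitrocellulose) for caspase-3, -8, -9 and PARP cleavage, with HRP secondary and ECL detection.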

Assay [9] is described as follows: Induction of apoptosis in human RC-58T/h/SA#4 cells assessed as Bax activation at 20 uM after 24 hrs by immunoblotting analysis relative to untreated control. Format: functional. The gist of the method: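 Cells grown in DMEM/10% FBS at 37 °C, 5% CO2, then treated 24 h with compound (20 μM) with or without TRAIL (100 ng/mL). Whole lysates were used for Bax and Bcl-2. Cytosolic and mitochondrial fractions were prepared with a mitochondria isolation kit for AIF and cytochrome c. Blotting used 10 μg protein/lane, 12% SDS-PAGE, nitrocellulose, overnight primary antibody at 4 °C and ECL detection.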

The nature of assay [10]: Induction of ROS generation in human RC-58T/h/SA#4 cells at 20 uM after 30 mins by flow cytometry (reference value: 1.9%). Format: functional.
Assay [11] in a line: Induction of apoptosis in human RC-58T/h/SA#4 cells assessed as DR4 expression at 20 uM after 6 hrs by immunoblotting analysis relative to untreated control. Type of assay: functional.
A short description of assay [12]: Induction of apoptosis in human RC-58T/h/SA#4 cells assessed as p53 expression at 40 uM after 24 hrs by immunoblotting analysis relative to untreated control. Format: functional. The gist of the method: (§4)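 RC-58T/h/SA#4 cells (DMEM, 10% FBS, 37 °C, 5% CO2) exposed to the compound over a concentration range or time course. Lysates run on 12% SDS-PAGE at 10 μg protein/lane, transferred to nitrocellulose and blocked with BSA. Blots probed overnight at 4 °C with anti-p53, then HRP secondary antibody, ECL detection; β-actin as loading control.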

Assay [13] can be described thus: Sensitization of TRAIL-induced apoptosis in human RC-58T/h/SA#4 cells assessed as accumulation at Sub-G1 phase at 20 uM after 24 hrs by annexin-V/propidium iodide staining-based flow cytometry (reference value: 4.8%). Type of assay: functional.
Assay [14] is described as follows: Induction of apoptosis in human RC-58T/h/SA#4 cells assessed as p53 expression at 5 uM after 24 hrs by immunoblotting analysis relative to untreated control. Type of assay: functional. The procedure, abridged: as §4
For assay [15], the species on record is Homo sapiens. Kind of assay: Induction of apoptosis in human RC-58T/h/SA#4 cells assessed as CHOP expression after 3 to 24 hrs by immunoblotting analysis relative to untreated control. Format: functional, cell-based. The gist of the method:
as §1

Assay [16] is described as follows: Induction of apoptosis in human RC-58T/h/SA#4 cells assessed as DR4 expression at 2.5 uM after 24 hrs by immunoblotting analysis relative to untreated control. Format: functional.
Assay [17] can be described thus: Sensitization of TRAIL-induced apoptosis in human RC-58T/h/SA#4 cells assessed as accumulation at Sub-G1 phase at 20 uM after 24 hrs by annexin-V/propidium iodide staining-based flow cytometry in presence of Dr5 Fc chimera (reference value: 4.8%). Format: functional.
A short description of assay [18]: Sensitization of TRAIL-induced apoptosis in human RC-58T/h/SA#4 cells assessed as procaspase-8 activation at 20 uM after 24 hrs by immunoblotting analysis in presence of Dr5 Fc chimera relative to untreated control. Format: functional. The procedure, abridged:
as §3

Assay [19] is described as follows: Induction of apoptosis in human RC-58T/h/SA#4 cells assessed as CHOP expression at 20 uM after 12 hrs by immunoblotting analysis relative to untreated control. Type of assay: functional. The procedure, abridged: as §1
Assay [20] is described as follows: Induction of apoptosis in human RC-58T/h/SA#4 cells assessed as DR5 expression at 2.5 uM after 24 hrs by immunoblotting analysis relative to untreated control. Type of assay: functional.
For assay [21], the species on record is Homo sapiens. Kind of assay: Sensitization of TRAIL-induced apoptosis in human RC-58T/h/SA#4 cells assessed as AIF level in mitochondria at 20 uM after 24 hrs by immunoblotting analysis relative to untreated control. Format: functional, cell-based. The gist of the method:
as §2

For assay [22], the species on record is Homo sapiens. Kind of assay: Induction of apoptosis in human RC-58T/h/SA#4 cells assessed as DR5 expression at 20 uM by immunoblotting analysis relative to untreated control. Type of assay: functional, cell-based. Conditions: TDE = time-dependent effect.
The nature of assay [23]: Induction of apoptosis in human RC-58T/h/SA#4 cells assessed as DR5 expression at 20 uM after 12 hrs by immunoblotting analysis relative to untreated control. Format: functional.
Assay [24] can be described thus: Induction of apoptosis in human RC-58T/h/SA#4 cells assessed as DR5 expression at 20 uM after 24 hrs by immunoblotting analysis relative to untreated control. Type of assay: functional.

Take `CC(C)/C=C/C(=O)c1ccoc1`: the Ratio in assay [1] worked out at 2.2; in assay [2], 0.5; in assay [5], 1.3; in [6], 1.4; in assay [8], 1; in assay [9], 1.5. The Ratio is on record as 1.1 in assay [11]; 2.4 in assay [12]; 1.2 in assay [14]; 1.1 in assay [16]; 0.8 in assay [18]; 1.6 in assay [19]. Further, the Ratio in [20] came out at 1; in assay [21] it was 0.3; in assay [23], 1.3; in [24], 1.2. Moreover, the outcome in assay [3] was Active. Also, the Activity in [4] is 14.4%; in [7], “tde”; in [10] it was 2.9%; in [13] it was 18%; in assay [15], “Dose-dependent effect”; in assay [17], 14.3%. For the same compound, the Activity entry in [22] was “tde”.
